Test [1] deals with HeLa. The test is described as follows: Cytotoxicity against human HeLa cells after 72 hrs by MTT assay. It is filed as functional, cell-based. The gist of the method:
(§1)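 MTT assay. Cells seeded at 7 × 10³ per well; after 24 h, exponentially growing cells were exposed to compound (final 0.005–100 µM) for 72 h. MTT was added for 4 h, then 10% SDS in 0.01 N HCl for 18 h at 37 °C. Absorbance read at 550 nm; survival given as % of untreated cells. IC50 from 6-8 replicate wells, ≥2 independent experiments.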

Test [2] relates to HepG2. The test is described as follows: Cytotoxicity against human HepG2 cells after 72 hrs by MTT assay. In kind it is functional, cell-based. To be noted: HepG2, 72 h. The gist of the method: as §1
(In general: Formazan colour is commonly taken as a measure of viable cells.)

The nature of test [3]: Cytotoxicity against human H295R cells after 72 hrs by MTT assay. It is filed as functional, cell-based. As to conditions: NCI-H295R. In outline: as §1
In test [4] the test system is OVCAR-3. The test is described as follows: Cytotoxicity against human Ovcar3 cells after 72 hrs by MTT assay. It is filed as functional, cell-based. To be noted: OVCAR-3, 72 h. In outline: as §1
Test [5] has as its system MCF7. Briefly: Cytotoxicity against human MCF7 cells after 72 hrs by MTT assay. In kind it is functional, cell-based. As to conditions: MCF7, 72 h. In outline: as §1
For test [6], the system named is ARO. The test is described as follows: Cytotoxicity against human Aro cells after 72 hrs by MTT assay. In kind it is functional, cell-based. In outline: as §1
The subject of test [7] is A549. Briefly: Cytotoxicity against human A549 cells after 72 hrs by MTT assay. To be noted: A549, 72 h. In kind it is functional, cell-based. The gist of the method:
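MTT assay. Cells seeded at 7 × 10³ per well; after 24 h, exponentially growing cells were exposed to compound (final 0.005–100 µM) for 72 h. MTT was added for 4 h, then 10% SDS in 0.01 N HCl for 18 h at 37 °C. Absorbance read at 550 nm; survival given as % of untreated cells.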

Test [8] has as its system HT-29. The test is described as follows: Cytotoxicity against human HT29 cells after 72 hrs by MTT assay. In kind it is functional, cell-based. To be noted: HT-29, 72 h. In outline: as §1
Test [9] has as its system PT-45. The test is described as follows: Cytotoxicity against human PT45 cells after 72 hrs by MTT assay. It is filed as functional, cell-based. As to conditions: PT-45, 72 h. The gist of the method:
as §1

Test [10] relates to OE19. Briefly: Cytotoxicity against human OE19 cells after 72 hrs by MTT assay. It is filed as functional, cell-based. As to conditions: OE19, 72 h. In outline:
as §1

In test [11] the test system is OE33. Briefly: Cytotoxicity against human OE33 cells after 72 hrs by MTT assay. It is filed as functional, cell-based. To be noted: OE33, 72 h. The gist of the method:
as §1

Test [12] in a line: Cytotoxicity againat taxol-resistant human A549T12 cells after 72 hrs by MTT assay. As to conditions: A549, 72 h. In kind it is functional, cell-based.
A short description of test [13]: Cytotoxicity againat taxol-resistant human A549T24 cells after 72 hrs by MTT assay. In kind it is functional, cell-based. As to conditions: A549, 72 h.
Test [14] concerns A549. The test is described as follows: Resistance index, ratio of IC50 for A549 cells to IC50 for A549T12 cells. In kind it is functional, Homo sapiens.
The subject of test [15] is A549. The test is described as follows: Cell cycle arrest in human A549 cells assessed as accumulation at G1 phase at 1 uM after 24 hrs. It is filed as functional. The gist of the method:
(§2)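 A549 cells grown 24 h in drug-free medium or with compound at 0.1 or 1 µM. Cells were trypsinized, washed twice in PBS, fixed in cold 70% ethanol (30 min, -20 °C), then washed in citrate phosphate buffer and PBS. RNase (100 µg/mL) for 30 min at 37 °C, then propidium iodide (100 µg/mL) for 30 min at room temperature. Flow cytometry at 488/525 nm, ≥15 000 events, 3-4 repeats.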

For test [16], the system named is A549. The test is described as follows: Cell cycle arrest in human A549 cells assessed as accumulation at G1 phase at 0.1 uM after 24 hrs. In kind it is functional. The gist of the method:
as §2

Test [17] concerns A549. The test is described as follows: Cell cycle arrest in human A549 cells assessed as accumulation at S phase at 1 uM after 24 hrs. It is filed as functional. In outline:
as §2

Test [18] deals with A549. Briefly: Cell cycle arrest in human A549 cells assessed as accumulation at S phase at 0.1 uM after 24 hrs. In kind it is functional. In outline: as §2
For test [19], the system named is A549. Briefly: Cell cycle arrest in human A549 cells assessed as accumulation at G2/M phase at 1 uM after 24 hrs. It is filed as functional. The gist of the method: as §2
Test [20] has as its system A549. Briefly: Cell cycle arrest in human A549 cells assessed as accumulation at sub Go phase at 1 uM after 24 hrs. It is filed as functional.
Test [21] deals with A549. Briefly: Cell cycle arrest in human A549 cells assessed as accumulation at sub Go phase at 0.1 uM after 24 hrs. It is filed as functional.
For test [22], the system named is A549. The test is described as follows: Cell cycle arrest in human A549 cells assessed as accumulation at G2/M phase at 0.1 uM after 24 hrs. In kind it is functional. In outline: as §2

Each structure is given as a SMILES string.

As usually defined, the IC50 is the concentration needed to halve the response being measured. The low end stands for inhibition by little substance, the high end for a need for much substance.

As for `CCCn1ccc2c3c(=O)cc(-c4ccccc4)[nH]c3ccc21`, the half-inhibitory concentration (IC50) in test [1] was 30 nM; in test [2], 40 nM; in test [3], 20 nM; in test [4], 20 nM; in [5], 70 nM; in [6] it was 50 nM. Moreover, the half-maximal inhibitory concentration (IC50) in test [7] stood at 50 nM; in test [8] it was 200 nM; in test [9] it was 50 nM; in [10], 50 nM; in test [11], 100 nM; in [12], 40 nM. In addition, 40 nM corresponded to half-maximal inhibition in test [13] (IC50). Also, the Ratio IC50 in test [14] came out at 1.2. Besides, the Activity in [15] came out at 13.5%; in [16], 13.6%; in [17] it was 9.6%; in [18] it was 8.7%; in [19], 76.9%; in test [20], 0.3%. The Activity in test [21] was determined as 1.3%; in test [22], 76.2%.
Turning to `CCCCCn1ccc2c3c(=O)cc(-c4ccccc4)[nH]c3ccc21`, the half-maximal inhibitory concentration (IC50) in test [1] was determined as 20 nM; in test [2] it was 30 nM; in test [3], 20 nM; in [4] it was 20 nM; in [5] it was 80 nM; in test [6] it was 70 nM. Besides, the IC50 in test [7] turned out to be 40 nM; in test [8] it was 200 nM; in test [9], 40 nM; in test [10], 5 nM; in test [11] it was 20 nM; in test [12], 50 nM. This molecule registered a concentration for half-maximal inhibition (IC50) in [13] of 40 nM. Moreover, the Ratio IC50 in test [14] was 0.8. Further, the Activity in test [15] was 15.5%; in test [16] it was 12.4%; in test [17], 8.8%; in test [18], 7.2%; in [19] it was 75.5%; in test [20] it was 0.4%. Besides, the figures for the Activity in test [21] and in test [22] were 1% and 79.6%, respectively.

The values are drawn from ChEMBL document CHEMBL1137570, “3-substituted 7-phenyl-pyrroloquinolinones show potent cytotoxic activity in human cancer cell lines” (J Med Chem, 2007).
